Assay results from different studies.
Each line is one published result; the experiments were not run side by side.
Target: Serine/threonine-protein kinase N2 (PKN2, Homo sapiens, UniProt Q16513)

Structure (SMILES)	test	conditions	remaining binding [%]
Cc1nc(C2CCN(C(=O)c3ccc(OC(F)(F)F)cc3N)CC2)c2ncc(N3CCN(C)CC3)cc2n1	cell-free assay, competition with immobilised ligand	1 µM	100
O=C(NCC1CCOCC1)c1n[nH]cc1NC(=O)c1c(F)cccc1F	binding, competition with immobilised ligand	1 µM	89
Cc1c(NC(=O)c2cc(C(N)=O)nc3cc(F)ccc23)c(C(F)(F)F)nn1Cc1ccc(C#N)cc1	cell-free assay, competition with immobilised ligand	1 µM	81
CN(C)c1nccc(-c2cnn3ncccc23)n1	binding	1 µM	100
O=C1NC(c2ccccn2)Sc2ccccc21 (stereo not shown)	cell-free assay, competition with immobilised ligand	1 µM	100
Cc1cnn2ncc(-c3ccnc(N(C)C)n3)c2c1	binding	1 µM	94
COc1cnc(Nc2cccc(S(N)(=O)=O)c2)nc1N1CCN(c2ccccc2)C(=O)C1	binding, competition with immobilised ligand	1 µM	100
N[C@H]1CCN(c2nccc(-c3cnn4ncccc34)n2)C1	binding	1 µM	71
CCN1CCN(Cc2ccc(C(=O)Nc3ccc(C)c(Oc4ccc5c(c4)CC(=O)N5)c3)cc2C(F)(F)F)CC1	binding, competition with immobilised ligand	1 µM	100
C[C@@H]1CN(c2cc(-c3nn(C)c4ccc(OC5(C)CC5)cc34)ncn2)C[C@H](C)O1	cell-free assay, competition with immobilised ligand	1 µM	100
FC(F)(F)Oc1cccc(-c2cnc3ccc(-c4ccncc4)nn23)c1	cell-free assay, competition with immobilised ligand	5 µM	91
CN(c1nccc(-c2cnn3ncccc23)n1)C1CC1	binding	1 µM	89
CN(C)C(=O)Cn1cc(-c2nc(C3(c4ccc(-c5cnc(N)nc5)cc4)CC3)no2)cn1	cell-free assay, competition with immobilised ligand	1 µM	77
C[C@H]1CCN(c2nccc(-c3cnn4ncccc34)n2)C1	binding	1 µM	95
C[C@@H]1CN(c2cc(-c3n[nH]c4ccc(OC5(C)CC5)cc34)ncn2)C[C@H](C)O1	cell-free assay, competition with immobilised ligand	0.1 µM	89
O=C(NCCCN1CCOCC1)c1ccc(Nc2nccc(-c3cc4ccccc4s3)n2)cc1	binding, competition with immobilised ligand	1 µM	53
COc1ncc2cc3ccccc3nc2c1C#N	cell-free assay, competition with immobilised ligand	5 µM	80
O=C(c1ccc(Nc2ncc(Cl)c(-c3ccc(Cl)s3)n2)cc1)N1CCC(N2CCCC2)CC1	binding, competition with immobilised ligand	1 µM	56
CN(CCCC(F)(F)F)c1nccc(-c2cnn3ncccc23)n1	binding	1 µM	74
Cc1cnc(Nc2ccc(C(=O)N3CCC(N4CCCC4)CC3)cc2)nc1-c1cc2ccccc2s1	binding, competition with immobilised ligand	1 µM	21
COc1ccnn2ncc(-c3ccnc(N(C)C)n3)c12	binding	1 µM	87
c1cncc(-c2cccc(Nc3nccc(NC4CCCCC4)n3)c2)c1	binding, competition with immobilised ligand	10 µM	43
